The source made the active and inactive calls. No cut-off for these calls is given here.

The target of data set [1] is Transcription factor p65 (Mus musculus) (UniProt Q04207). The data set can be described thus: Antiinflammatory activity in mouse RAW264.7 cells assessed as inhibition of LPS-induced DNA binding activity of NF-kappaB p65 incubated for 1 hr prior to LPS challenge measured after 30 mins by ELISA relative to vehicle-treated control. Type of data set: cell-based. In outline: (§1)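 RAW264.7 cells preincubated with compound (0–20 µM) for 1 h, then stimulated with LPS for 30 min. NF-κB p65 DNA-binding activity quantified by ELISA-based TransAM p65 transcription factor kit. Means ± SEM of three independent experiments. LPS given at 0.5 µg/mL.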
Transcription factor p65 (Mus musculus), sequence (Q04207 whole entry): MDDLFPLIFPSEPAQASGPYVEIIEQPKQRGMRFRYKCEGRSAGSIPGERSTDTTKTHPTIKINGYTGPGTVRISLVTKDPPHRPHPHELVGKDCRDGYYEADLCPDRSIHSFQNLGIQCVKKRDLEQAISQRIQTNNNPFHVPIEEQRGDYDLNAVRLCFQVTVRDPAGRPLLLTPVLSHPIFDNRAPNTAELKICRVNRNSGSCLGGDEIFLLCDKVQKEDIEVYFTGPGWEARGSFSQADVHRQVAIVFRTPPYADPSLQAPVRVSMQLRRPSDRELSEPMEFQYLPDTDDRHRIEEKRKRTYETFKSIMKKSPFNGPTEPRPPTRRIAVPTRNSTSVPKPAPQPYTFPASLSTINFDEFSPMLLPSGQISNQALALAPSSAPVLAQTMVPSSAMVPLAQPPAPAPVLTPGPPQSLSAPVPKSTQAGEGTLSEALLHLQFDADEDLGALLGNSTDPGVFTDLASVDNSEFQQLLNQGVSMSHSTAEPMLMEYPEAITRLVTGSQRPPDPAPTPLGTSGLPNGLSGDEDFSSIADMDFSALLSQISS

Data set [2] shares this target. The data set can be described thus: Antiinflammatory activity in mouse RAW264.7 cells assessed as inhibition of LPS-induced DNA binding activity of NF-kappaB p65 at 10 uM incubated for 1 hr prior to LPS challenge measured after 30 mins by ELISA relative to vehicle-treated control. The data set is classed as cell-based. The method, boiled down: as §1
For data set [3], the system named is RAW264.7. As to the kind of experiment: Antiinflammatory activity in mouse RAW264.7 cells assessed as inhibition of LPS-induced ROS generation at 10 uM incubated for 2 hrs prior to LPS challenge measured after 22 hrs by spectrophotometry relative to vehicle-treated control. The data set is classed as functional. The method, boiled down: (§2)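 Compound (0–20 µM) applied to RAW 264.7 cells for 2 h, then LPS added for a further 22 h. Cells harvested, loaded with 10 µM DCFH-DA for 20 min, washed twice with cold PBS. Intracellular ROS read as arbitrary fluorescence units. Means ± SEM, four independent experiments.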

Data set [4] deals with RAW264.7. The data set can be described thus: Antiinflammatory activity in mouse RAW264.7 cells assessed as inhibition of LPS-induced increase in TNF-alpha level incubated for 2 hrs prior to LPS challenge measured after 22 hrs by ELISA. Type of data set: functional, cell-based. The method, boiled down:
(§3)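 RAW 264.7 macrophages pretreated 2 h with compound (0–20 µM) or 10 µM hydrocortisone as positive control, then exposed to LPS for a further 22 h. TNF-α, IL-1β and IL-6 in culture medium determined by ELISA. Means ± SEM from four independent experiments.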

Data set [5] deals with RAW264.7. As to the kind of experiment: Antiinflammatory activity in mouse RAW264.7 cells assessed as inhibition of LPS-induced increase in TNF-alpha level at 10 uM incubated for 2 hrs prior to LPS challenge measured after 22 hrs by ELISA relative to control. The data set is classed as functional. The method, boiled down:
as §3

For data set [6], the system named is RAW264.7. The data set can be described thus: Antiinflammatory activity in mouse RAW264.7 cells assessed as inhibition of LPS-induced nitric oxide production at 20 uM incubated for 2 hrs prior to LPS challenge measured after 22 hrs relative to vehicle-treated control. Type of data set: functional. The method, boiled down:
(§4)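 Cells treated 2 h with compound (0–20 µM) or 10 µM hydrocortisone, followed by LPS for a further 22 h. NO production estimated as nitrite in culture medium by Griess reaction. Inhibition expressed as blocked ratio. Means ± SEM, four independent experiments.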

Data set [7] deals with RAW264.7. As to the kind of experiment: Antiinflammatory activity in mouse RAW264.7 cells assessed as inhibition of LPS-induced increase in IL-6 level incubated for 2 hrs prior to LPS challenge measured after 22 hrs by ELISA. The data set is classed as functional, cell-based. The method, boiled down:
as §3

Data set [8] has as its system RAW264.7. As to the kind of experiment: Antiinflammatory activity in mouse RAW264.7 cells assessed as inhibition of LPS-induced increase in IL-6 level at 10 uM incubated for 2 hrs prior to LPS challenge measured after 22 hrs by ELISA relative to control. The data set is classed as functional. The method, boiled down:
as §3

Data set [9] concerns RAW264.7. The data set can be described thus: Antiinflammatory activity in mouse RAW264.7 cells assessed as inhibition of LPS-induced increase in IL-6 level at 20 uM incubated for 2 hrs prior to LPS challenge measured after 22 hrs by ELISA relative to control. Type of data set: functional. The method, boiled down:
as §3

Data set [10] addresses Transcription factor p65 (Mus musculus) (UniProt Q04207). The data set can be described thus: Antiinflammatory activity in mouse RAW264.7 cells assessed as inhibition of LPS-induced NF-kappaB p65 subunit nuclear translocation at 20 uM incubated for 1 hr prior to LPS challenge measured after 30 mins by immunofluorescence assay relative to vehicle-treated control. The data set is classed as cell-based. The method, boiled down: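 Immunofluorescence: RAW 264.7 cells pretreated with 20 µM compound for 1 h, then LPS for 30 min. p65 subunit localization (cytoplasm vs nucleus) imaged by fluorescence microscopy.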

Data set [11] relates to RAW264.7. The data set can be described thus: Antiinflammatory activity in mouse RAW264.7 cells assessed as inhibition of LPS-induced increase in IL-1beta level at 20 uM incubated for 2 hrs prior to LPS challenge measured after 22 hrs by ELISA relative to control. Type of data set: functional. In outline:
as §3

Data set [12] has as its target Transcription factor p65 (Mus musculus) (UniProt Q04207). The data set can be described thus: Antiinflammatory activity in mouse RAW264.7 cells assessed as inhibition of LPS-induced DNA binding activity of NF-kappaB p65 at 20 uM incubated for 1 hr prior to LPS challenge measured after 30 mins by ELISA relative to vehicle-treated control. Type of data set: cell-based. In outline:
as §1

Data set [13] deals with RAW264.7. As to the kind of experiment: Antiinflammatory activity in mouse RAW264.7 cells assessed as inhibition of LPS-induced increase in TNF-alpha level at 20 uM incubated for 2 hrs prior to LPS challenge measured after 22 hrs by ELISA relative to control. The data set is classed as functional. In outline:
as §3

For data set [14], the system named is RAW264.7. As to the kind of experiment: Cytotoxicity against mouse RAW264.7 cells assessed as cell viability at 0.01 to 100 uM after 24 hrs by MTT assay. As to conditions: raw264.7, 24 h. Type of data set: cell-based. The method, boiled down: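 Viability of RAW 264.7 cells measured by MTT after 24 h exposure to compound at 0.01–100 µM.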
Data set [15] concerns RAW264.7. The data set can be described thus: Antiinflammatory activity in mouse RAW264.7 cells assessed as inhibition of LPS-induced ROS generation at 20 uM incubated for 2 hrs prior to LPS challenge measured after 22 hrs by spectrophotometry relative to vehicle-treated control. The data set is classed as functional. The method, boiled down: as §2
In data set [16] the test system is RAW264.7. The data set can be described thus: Antiinflammatory activity in mouse RAW264.7 cells assessed as inhibition of LPS-induced nitric oxide production incubated for 2 hrs prior to LPS challenge measured after 22 hrs relative to vehicle-treated control. The data set is classed as functional, cell-based. The method, boiled down: as §4
The subject of data set [17] is RAW264.7. As to the kind of experiment: Antiinflammatory activity in mouse RAW264.7 cells assessed as inhibition of LPS-induced ROS generation incubated for 2 hrs prior to LPS challenge measured after 22 hrs by spectrophotometry relative to vehicle-treated control. Type of data set: functional, cell-based. The method, boiled down:
as §2

Data set [18] relates to RAW264.7. As to the kind of experiment: Antiinflammatory activity in mouse RAW264.7 cells assessed as inhibition of LPS-induced increase in IL-1beta level at 10 uM incubated for 2 hrs prior to LPS challenge measured after 22 hrs by ELISA relative to control. Type of data set: functional. In outline: as §3
Data set [19] deals with Transcription factor p65 (Mus musculus) (UniProt Q04207). The data set can be described thus: Antiinflammatory activity in mouse RAW264.7 cells assessed as inhibition of LPS-induced DNA binding activity of NF-kappaB p65 at 2 uM incubated for 1 hr prior to LPS challenge measured after 30 mins by ELISA relative to vehicle-treated control. Type of data set: cell-based. In outline: as §1

Data set [20] concerns RAW264.7. The data set can be described thus: Antiinflammatory activity in mouse RAW264.7 cells assessed as inhibition of LPS-induced nitric oxide production at 2 uM incubated for 2 hrs prior to LPS challenge measured after 22 hrs relative to vehicle-treated control. Type of data set: functional. The method, boiled down:
as §4

In data set [21] the test system is RAW264.7. The data set can be described thus: Antiinflammatory activity in mouse RAW264.7 cells assessed as inhibition of LPS-induced nitric oxide production at 10 uM incubated for 2 hrs prior to LPS challenge measured after 22 hrs relative to vehicle-treated control. Type of data set: functional. The method, boiled down:
as §4

Data set [22] deals with RAW264.7. As to the kind of experiment: Antiinflammatory activity in mouse RAW264.7 cells assessed as inhibition of LPS-induced increase in IL-1beta level incubated for 2 hrs prior to LPS challenge measured after 22 hrs by ELISA. The data set is classed as functional, cell-based. In outline:
as §3

For `CC1=C[C@]2(C(C)(C)O)C[C@]3(OC2=O)[C@@H](C)CC[C@@H]13`, the inhibition result in data set [1] was “Dose-dependent effect”; in data set [2], 51.3%; in the data set with RAW264.7 [4], “Dose-dependent effect”; in the data set on RAW264.7 [7] it was “Dose-dependent effect”; in [12], 68%; in the data set on RAW264.7 [16], “Dose-dependent effect”. For the same compound, the inhibition result in the data set on RAW264.7 [17] was “Dose-dependent effect”; in [19] it was 36.5%; in the data set on RAW264.7 [22] it was “Dose-dependent effect”. The inhibition at 10 µM with RAW264.7 [3] was found to be 57.9%; in the data set with RAW264.7 [5], 37.6%; with RAW264.7 [8] it was 37.3%; in the data set on RAW264.7 [18], 27.9%; with RAW264.7 [21], 53.9%. The inhibition at 20 µM in the data set on RAW264.7 [6] turned out to be 71%; in the data set on RAW264.7 [9], 78.3%; in the data set on RAW264.7 [11], 68%; in the data set on RAW264.7 [13], 55.4%; in the data set with RAW264.7 [15], 82.3%. The inhibition entry in [10] was “Active”. Besides, in the data set on RAW264.7 [14], the Activity result was “Non-toxic”. Further, in the data set with RAW264.7 [20], the inhibition at 2 µM was 25.1%.

For the compound `C[C@]12CCC(=O)C=C1CC[C@@H]1[C@@H]2[C@@H](O)C[C@@]2(C)[C@H]1CC[C@]2(O)C(=O)CO`, the inhibition entry in the data set with RAW264.7 [5], with RAW264.7 [8], in the data set on RAW264.7 [18] and in the data set with RAW264.7 [21] was “Active” in each case.

These data come from ChEMBL document CHEMBL3351270, “Curcumolide, a unique sesquiterpenoid with anti-inflammatory properties from Curcuma wenyujin” (Bioorg Med Chem Lett, 2015).
